Assay outcomes: PubChem, several laboratories
MEKK2 mut-MEK5: signal of MEK5 binding to mutant human MEKK2 PB1 domain; bead flow cytometry, Alexa488-MEK5 binding to MEKK2 mutant; hit rate 0.35% among 290,000; percent response, % at 10 µM; in the data active = percent response above about 24%, passing the limit was not always enough
MEKK2 WT-MEK5: raises or lowers MEK5 binding to wildtype human MEKK2 PB1 domain | Q9Y2U5 | bead flow cytometry, Alexa488-MEK5 binding to MEKK2 WT; actives lie on both sides | binding response (% of control), % at 10 µM | hit rate 1.1% among 290,000 | AID 1531; in the data active = binding response below about 67% or above about 130%
MEKK3 PB1 HTS: MEKK3-MEK5 PB1 interaction, increase or decrease | bead-based flow cytometry, Alexa488-MEK5 binding to MEKK3; actives lie on both sides; 0 = blocked by unlabeled MEK5, 100 = vehicle | binding response (% of control), % at 10 µM | hit rate 1.4% among 290,000;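 active = binding response more than 3 SD above or below the average of its plate-row segment, actives on both sides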;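 note: Alexa488 bead fluorescence after subtracting the streptavidin-only scavenger bead signal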
UBC13 polyUb: inhibitors of human UBC13 polyubiquitin chain formation; TR-FRET; AID 485273; P61088; inhibition, % at 20 µM; hit rate 0.47% among 330,000; in the data active = inhibition above about 45%, passing the limit was not always enough
Target sequence (P61088 whole entry, looked up): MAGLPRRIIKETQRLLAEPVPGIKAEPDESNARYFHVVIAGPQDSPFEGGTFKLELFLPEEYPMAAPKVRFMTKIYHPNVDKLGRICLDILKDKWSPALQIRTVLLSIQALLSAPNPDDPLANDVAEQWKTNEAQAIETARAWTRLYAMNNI
Apaf-1 inh: inhibitors of human Apaf-1 apoptosome | O14727 | reconstituted apoptosome caspase-3 activity, DEVD-Rh110 fluorescence | inhibition, % at 20 µM | hit rate 0.71% among 330,000; active = inhibition of at least 40% at 20 µM;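 note: plate controls were DMSO wells for no effect and DEVD-CHO caspase inhibitor wells for full effect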
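Material: cell-free apoptosome with Apaf-1, procaspase-3 and caspase-9; Buffer or medium: Hepes pH 7.5 with detergent and BSA; Reagent: cytochrome c trigger plus (Z-DEVD)2-Rh110 caspase-3 substrate; Times: compound with Apaf-1, dATP, procaspase-3 30 min, then 50 min reaction, room temperature; Technique: Rh110 fluorescence intensity.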
Casp3 UBC13 ctr: caspase-3 inhibition (UBC13 counter-screen); hit rate 4% among 1,400; Recombinant caspase-3, Caspase-Glo 3/7 luminescence, 60 min; shares compounds with UBC13 polyUb; inhibition, % at 20 µM;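 active = mean inhibition across replicates above about 26%, limit read from the data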;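 note: plate controls were DMSO with caspase-3 for no effect and DMSO wells lacking enzyme for full effect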
Target sequence (P42574 whole entry, looked up): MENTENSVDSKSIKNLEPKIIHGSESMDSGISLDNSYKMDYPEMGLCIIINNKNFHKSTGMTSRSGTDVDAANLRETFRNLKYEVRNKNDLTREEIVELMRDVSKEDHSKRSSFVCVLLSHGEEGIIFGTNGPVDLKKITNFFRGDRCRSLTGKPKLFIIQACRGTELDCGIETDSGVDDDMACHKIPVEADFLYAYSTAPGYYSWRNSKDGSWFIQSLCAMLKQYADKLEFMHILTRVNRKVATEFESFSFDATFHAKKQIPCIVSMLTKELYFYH
UBC13 conf: human UBC13 polyubiquitin inhibition, confirmed; shares compounds with UBC13 polyUb; UBC13 polyubiquitination, TR-FRET, biochemical; inhibition, % at 10 µM; hit rate 68% among 1,400; AID 488859; in the data active = inhibition above about 45%
Starred values were filed as active, the others as inactive. Compounds with a hit are over-represented: about 2.9% of the library has one in this group of screens.

How did CN(C)CCN1C(=O)C(=O)/C(=C(/O)c2ccc(S(=O)(=O)N3CCOCC3)cc2)C1c1ccc(F)cc1 (centres undefined) do in these assays?
MEKK2 mut-MEK5: 5.0; MEKK2 WT-MEK5: 104.0; MEKK3 PB1 HTS: 101.0; UBC13 polyUb: -23.2; Apaf-1 inh: -2.5

What do the screens show for `COc1ccc(NS(=O)(=O)c2ccc(C(=O)N3CCCCCC3)cc2)cc1`?
UBC13 polyUb: 15.8; Apaf-1 inh: -1.3

How did CCCCn1c(N)c(N(CC)C(=O)c2ccco2)c(=O)[nH]c1=O do in these assays?
UBC13 polyUb: -1.2; Apaf-1 inh: -10.9

How did COc1ccc(-c2c(-c3ccc(C#N)cc3)oc(=O)c3cc(OC)c(OC)cc23)cc1 do in these assays?
UBC13 polyUb: 45.4*; Apaf-1 inh: 11.0; Casp3 UBC13 ctr: -0.4; UBC13 conf: 24.4

Results for COc1ccccc1CNC(=O)COC(=O)COc1ccccc1Cc1ccccc1 ?
UBC13 polyUb: -0.1; Apaf-1 inh: 22.4

How did O=C1Nc2cc(Cl)c(Cl)cc2N(O)N1c1ccc(Cl)cc1 do in these assays?
MEKK2 mut-MEK5: 0.0; MEKK2 WT-MEK5: 94.0; MEKK3 PB1 HTS: 96.0; UBC13 polyUb: 3.1; Apaf-1 inh: -21.3

What do the screens show for `COc1ccccc1NC(=O)COC(=O)c1cc(C)nc2ccccc12`?
UBC13 polyUb: 47.9*; Apaf-1 inh: 3.6; Casp3 UBC13 ctr: 1.0; UBC13 conf: 24.6

What do the screens show for `O=C(CSc1nc2ncccc2[nH]1)Nc1ccc2c(c1)OCO2`?
MEKK2 mut-MEK5: -5.0; MEKK2 WT-MEK5: 99.0; MEKK3 PB1 HTS: 98.0; UBC13 polyUb: 0.0; Apaf-1 inh: -13.1

Results for O=C(COc1ccc(C(=O)NCCc2ccccc2)cc1)Nc1ccccc1 ?
MEKK2 mut-MEK5: -3.0; MEKK2 WT-MEK5: 96.0; MEKK3 PB1 HTS: 97.0; UBC13 polyUb: 4.2; Apaf-1 inh: -4.7

How did C/C=C\C(=O)Nc1cccc(C2=NOC3(C2)C[C@@H](C(N)=O)N(C(=O)c2ccc(OC)cc2)C3)c1 (some centres undefined) do in these assays?
MEKK2 mut-MEK5: -15.0; MEKK2 WT-MEK5: 87.0; MEKK3 PB1 HTS: 89.0; UBC13 polyUb: -4.1; Apaf-1 inh: 2.0

What do the screens show for `CCN(CC)Cc1cc2[nH]c3c4ccc(Cl)cc4ncc3c2cc1OC`?
MEKK2 mut-MEK5: 38.0*; MEKK2 WT-MEK5: 163.0*; MEKK3 PB1 HTS: 96.0; UBC13 polyUb: 66.7*; Apaf-1 inh: 20.7; Casp3 UBC13 ctr: 2.3; UBC13 conf: 10.4

What do the screens show for `COc1ccc(C(=O)NNC(=O)c2ccc(F)c(S(=O)(=O)N3CCOCC3)c2)cc1`?
UBC13 polyUb: -1.9; Apaf-1 inh: -4.3

How did NCCCn1c(C(=O)c2cc(Cl)c(N)c(Cl)c2)c2ccccc2[n+]1[O-] do in these assays?
UBC13 polyUb: 97.0*; Apaf-1 inh: 5.6; Casp3 UBC13 ctr: 1.0; UBC13 conf: 99.9*

How did COc1ccc(N(CC(=O)Nc2ccccc2F)S(=O)(=O)c2ccc(OC)c(OC)c2)cc1 do in these assays?
MEKK2 mut-MEK5: 2.0; MEKK2 WT-MEK5: 103.0; MEKK3 PB1 HTS: 100.0; UBC13 polyUb: 1.8; Apaf-1 inh: 11.1

How did Cc1cc(C)cc(OCC(=O)NNC(=O)c2ccccn2)c1 do in these assays?
UBC13 polyUb: 95.9*; Apaf-1 inh: -24.3; Casp3 UBC13 ctr: 1.6; UBC13 conf: 84.6*

What do the screens show for `CCn1c(O)c(N=NC(=S)NCC2CCCO2)c2ccccc21` (centres undefined)?
MEKK2 mut-MEK5: 0.0; MEKK2 WT-MEK5: 99.0; MEKK3 PB1 HTS: 100.0; UBC13 polyUb: 76.9*; Apaf-1 inh: 0.3; Casp3 UBC13 ctr: 2.0; UBC13 conf: 95.3*

What do the screens show for `O=S1(=O)CCC(NC(=S)N2CCOCC2)C1` (centres undefined)?
MEKK2 mut-MEK5: 1.0; MEKK2 WT-MEK5: 103.0; MEKK3 PB1 HTS: 98.0; UBC13 polyUb: 8.8; Apaf-1 inh: -5.2

What do the screens show for `Nc1ccc2c(c1)N1CCN=C1S2`?
MEKK2 mut-MEK5: 5.0; MEKK2 WT-MEK5: 115.0; MEKK3 PB1 HTS: 99.0; UBC13 polyUb: -10.8; Apaf-1 inh: 12.6

What do the screens show for `O=S(=O)(NCc1ccc(F)cc1)c1ccc(Br)cc1Br`?
UBC13 polyUb: 6.4; Apaf-1 inh: 20.4

How did C=CCNC(=S)Nc1sc2c(c1C(=O)OCC)CCN(C(=O)OCC)C2 do in these assays?
MEKK2 mut-MEK5: 1.0; MEKK2 WT-MEK5: 104.0; MEKK3 PB1 HTS: 105.0; UBC13 polyUb: 50.4*; Apaf-1 inh: 14.5; Casp3 UBC13 ctr: 3.3; UBC13 conf: inconclusive

Results for C#CCOCCOCCOCCNc1nc(N2CCN(C(=O)CCCCCCCCCCNC(=O)[C@@H](CCSC)n3cc(CCO)nn3)CC2)nc(N2CCN(C(=O)CCCCCCCCCCNC(=O)[C@H]([C@@H](C)CC)n3cc(CCCCN=C(N)N)nn3)CC2)n1 ?
UBC13 polyUb: 125.0*; Apaf-1 inh: 64.2*; Casp3 UBC13 ctr: -3.1; UBC13 conf: 124.1*

Results for C#CCOCCOCCOCCNc1nc(N2CCN(C(=O)CCCCCCCCCCNC(=O)[C@H](CCCCN)n3cc(CCCC(=O)O)nn3)CC2)nc(N2CCN(C(=O)CCCCCCCCCCNC(=O)[C@H](CCCCN)n3cc(CCCC(=O)O)nn3)CC2)n1 ?
UBC13 polyUb: 45.3*; Apaf-1 inh: 18.0; Casp3 UBC13 ctr: 0.1; UBC13 conf: 34.8

How did N#Cc1ccc(OCC(=O)NNC(=S)NC(=O)C2CC2)cc1 do in these assays?
UBC13 polyUb: 105.5*; Apaf-1 inh: -3.2; Casp3 UBC13 ctr: -1.3; UBC13 conf: 101.5*

What do the screens show for `Cc1ccc(C)c(S(=O)(=O)c2c[nH]c(=S)[nH]c2=O)c1`?
MEKK2 mut-MEK5: -3.0; MEKK2 WT-MEK5: 103.0; MEKK3 PB1 HTS: 100.0; UBC13 polyUb: 45.1*; Apaf-1 inh: 1.7; Casp3 UBC13 ctr: 0.0; UBC13 conf: inconclusive
